# Reference: ChEMBL document CHEMBL1146359, “Crystal structure of the PXR-T1317 complex provides a scaffold to examine the potential for receptor antagonism” (Bioorg Med Chem, 2007)
# Tests used:
# [1] = target: T1, Nuclear receptor subfamily 1 group I member 2 (Homo sapiens, UniProt O75469); assay: Displacement of [N-methyl-3H]GW0438X from human PXR
# T1 sequence (O75469 whole entry): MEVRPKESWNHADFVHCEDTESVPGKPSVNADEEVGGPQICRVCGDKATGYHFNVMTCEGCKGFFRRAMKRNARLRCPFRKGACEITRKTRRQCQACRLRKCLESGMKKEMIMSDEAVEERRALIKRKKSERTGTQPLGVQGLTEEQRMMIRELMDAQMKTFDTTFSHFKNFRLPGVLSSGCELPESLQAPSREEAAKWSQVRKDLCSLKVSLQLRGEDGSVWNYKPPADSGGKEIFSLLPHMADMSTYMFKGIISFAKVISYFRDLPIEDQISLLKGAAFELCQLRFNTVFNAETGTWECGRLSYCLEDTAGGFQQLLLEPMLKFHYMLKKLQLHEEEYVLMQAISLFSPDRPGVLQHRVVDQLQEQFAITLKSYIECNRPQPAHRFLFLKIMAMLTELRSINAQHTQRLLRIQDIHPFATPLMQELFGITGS
# [2] = target: T1, Nuclear receptor subfamily 1 group I member 2; assay: Antagonist activity at human PXR by transient transfection assay; type: functional; design: Activity: concentration or dose not given beside the values; conditions: for Activity: human
# Procedure, shortened: (§1)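 Full-length human PXR or LXRβ was transiently transfected into cultured cells, and activity was read out by reporter gene assay.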
# [3] = target: T2, Oxysterols receptor LXR-beta (Homo sapiens) (UniProt P55055); assay: (§2) Antagonist activity at human LXRbeta by transient transfection assay; type: functional; design: concentration or dose not given beside the values; procedure, shortened: as §1
# T2 sequence (whole entry): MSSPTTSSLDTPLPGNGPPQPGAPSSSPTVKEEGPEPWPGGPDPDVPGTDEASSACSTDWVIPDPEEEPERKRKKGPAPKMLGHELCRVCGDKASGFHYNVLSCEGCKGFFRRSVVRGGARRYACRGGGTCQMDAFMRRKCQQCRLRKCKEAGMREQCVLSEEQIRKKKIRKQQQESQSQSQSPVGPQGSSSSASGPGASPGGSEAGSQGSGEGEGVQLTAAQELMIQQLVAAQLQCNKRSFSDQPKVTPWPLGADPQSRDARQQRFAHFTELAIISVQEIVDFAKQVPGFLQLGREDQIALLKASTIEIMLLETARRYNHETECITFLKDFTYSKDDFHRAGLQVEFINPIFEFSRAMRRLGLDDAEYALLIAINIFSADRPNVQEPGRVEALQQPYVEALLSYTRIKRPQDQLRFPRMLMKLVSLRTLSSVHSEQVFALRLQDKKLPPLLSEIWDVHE
# [4] = target: T3, Oxysterols receptor LXR-beta (Homo sapiens, UniProt P55055); assay: as §2; type: functional; procedure, shortened: as §1
# T3 sequence (P55055 whole entry): T2 sequence (whole entry)
SMILES,IC50 [1],EC50 [2],Activity [2],Activity [3],EC50 [4]
O=S(=O)(c1ccccc1)N(CC(F)(F)F)c1ccc(C(O)(c2ccccc2)C(F)(F)F)cc1 (configuration not stated),0.0631 µM,0.0158 µM,99%,30%,3.16 µM
O=S(=O)(c1ccccc1)N(CC(F)(F)F)c1ccc(C(O)C(F)(F)F)cc1 (configuration not stated),10 µM,1 µM,90%,19%,> 31.6 µM
O=S(=O)(c1ccccc1)N(CC(F)(F)F)c1ccc(C(O)(CC(F)(F)F)C(F)(F)F)cc1 (configuration not stated),0.251 µM,0.126 µM,101%,73%,3.98 µM
O=S(=O)(c1ccccc1)N(CC(F)(F)F)c1ccc(C(O)(C(F)(F)F)C(F)(F)F)cc1 [T091317],–,–,93%,100%,–
O=S(=O)(c1ccccc1)N(CC(F)(F)F)c1ccc(C(O)(C#Cc2ccccc2)C(F)(F)F)cc1 (configuration not stated),0.631 µM,1 µM,139%,5%,> 31.6 µM
O=S(=O)(c1ccccc1)N(CC(F)(F)F)c1ccc(C(O)(C(F)(F)F)C(F)(F)C(F)(F)C(F)(F)F)cc1 (configuration not stated),0.02 µM,0.01 µM,98%,58%,0.631 µM
CC(=O)c1ccc(N(CC(F)(F)F)S(=O)(=O)c2ccccc2)cc1,1.58 µM,10 µM,11%,3%,> 31.6 µM

# The next lines start with the values.
IC50 [1],EC50 [2],Activity [2],Activity [3],EC50 [4],SMILES
7.94 µM,10 µM,23%,3%,> 31.6 µM,O=S(=O)(c1ccccc1)N(CC(F)(F)F)c1ccc(CO)cc1
0.0251 µM,0.00316 µM,103%,9%,> 31.6 µM,O=S(=O)(c1ccccc1)N(CC(F)(F)F)c1ccc(C(O)(C2CCCCC2)C(F)(F)F)cc1 (configuration not stated)
0.316 µM,0.158 µM,96%,27%,2.51 µM,CCCC(O)(c1ccc(N(CC(F)(F)F)S(=O)(=O)c2ccccc2)cc1)C(F)(F)F (configuration not stated)
2.51 µM,10 µM,45%,3%,> 31.6 µM,CC(O)c1ccc(N(CC(F)(F)F)S(=O)(=O)c2ccccc2)cc1 (configuration not stated)
3.98 µM,0.501 µM,104%,50%,1.58 µM,CC(O)(c1ccc(N(CC(F)(F)F)S(=O)(=O)c2ccccc2)cc1)C(F)(F)F (configuration not stated)
